Only some compounds are listed: those with a hit (about 2% of all), similar ones and a draw of the others.
TCR CD3 inh – blocks the human TCR-CD3 interaction | 360,000 compounds, 0.37% hits | inhibition, % at 9.4 µM | TAMRA-labeled TCR probe fluorescence, biochemical; in the data active = inhibition above about 19%;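 also: recombinant mutant TCR 2C K166C tagged with TAMRA read by polarization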
PAD4 FP inh – inhibitors of human PAD4; Q9UM07; recombinant PAD4, RCA probe fluorescence polarization; inhibition, % at 6.36 µM; 330,000 compounds, 0.41% hits; AID 485272;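 active = percent inhibition above a cutoff equal to the mean of all tested compounds plus 3 SD, cut at about 15% in these data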
Target sequence (Q9UM07 whole entry, looked up): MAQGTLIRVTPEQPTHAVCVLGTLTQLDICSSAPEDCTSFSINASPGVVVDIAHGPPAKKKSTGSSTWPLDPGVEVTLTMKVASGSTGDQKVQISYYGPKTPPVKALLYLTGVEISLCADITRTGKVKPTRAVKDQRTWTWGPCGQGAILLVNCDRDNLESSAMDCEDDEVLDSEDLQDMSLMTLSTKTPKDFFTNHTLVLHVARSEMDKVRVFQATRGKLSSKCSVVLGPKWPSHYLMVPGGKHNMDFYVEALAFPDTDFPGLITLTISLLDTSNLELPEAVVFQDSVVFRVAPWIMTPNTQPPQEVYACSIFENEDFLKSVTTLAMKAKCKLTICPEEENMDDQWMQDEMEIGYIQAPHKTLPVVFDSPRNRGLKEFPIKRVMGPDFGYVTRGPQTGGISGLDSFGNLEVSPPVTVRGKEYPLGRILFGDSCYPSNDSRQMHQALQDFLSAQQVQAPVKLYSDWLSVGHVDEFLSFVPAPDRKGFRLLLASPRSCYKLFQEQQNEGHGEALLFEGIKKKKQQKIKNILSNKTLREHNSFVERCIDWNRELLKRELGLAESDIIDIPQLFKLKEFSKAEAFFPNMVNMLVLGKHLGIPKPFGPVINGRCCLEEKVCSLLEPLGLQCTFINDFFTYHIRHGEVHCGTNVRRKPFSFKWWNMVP
ABHD4 inh – inhibitors of mouse ABHD4; Q8VD66; purified mABHD4, FP-Rh probe fluorescence polarization; inhibition, % at 8.92 µM; 370,000 compounds, 0.54% hits; AID 720543;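 active = inhibition exceeding the mean over every tested compound plus 3 SD, cut at about 30% in these data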
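Assay system: Wild-type mouse ABHD4 protein | Medium: HEPES pH 7.0 buffer, 150 mM NaCl, 0.01% Pluronic F-127 | Incubation: Enzyme–compound pre-incubation 45 min, then probe 60 min, both 25 °C | Technique: Fluorescence polarization with parallel and perpendicular emission, 525/598 nm | Evaluation: % inhibition of FP-Rh probe binding versus controls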
TDP2 absorb – TDP2 (human) inhibition, absorbance primary screen. O95551. recombinant TDP2, T5PNP hydrolysis, p-nitrophenol absorbance 415 nm. inhibition, % at 12.8 µM. 370,000 compounds, 0.34% hits. AID 720702;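 active = inhibition above the mean of all tested compounds plus 3 SD, set per campaign, cut at about 25% in these data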
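System: recombinant human TDP2 / Amount: 120 nM TDP2 per well / Also added: 5 mM T5PNP chromogenic substrate / Doses: 12.8 µM single point, 1% DMSO / Incubation: 2 h at 37 °C / Detection: p-Nitrophenol epi absorbance / Evaluation: % inhibition relative to enzyme-containing and enzyme-free wells / Repeats: singlicate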
SIAE primary – human SIAE inhibition, primary screen; Q9HAT2; SIAE FP-Rh probe binding, fluorescence polarization; inhibition, % at 9.66 µM; 370,000 compounds, 0.69% hits;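 active = inhibition above a cutoff: mean of compounds within the control limits plus 3 SD of those, cut at about 17% in these data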
HTRA1 inh – blocks human HTRA1 serine peptidase | AID 504803 | recombinant HTRA1, FP-rhodamine activity-based probe, fluorescence polarization | 340,000 compounds, 0.5% hits | inhibition, % at 5.96 µM | Q92743; in the data active = inhibition above about 36%
ABHD4 confirm – ABHD4 (mouse) inhibition, FP confirmation. shares compounds with ABHD4 inh. purified mABHD4, FP-Rh probe fluorescence polarization. inhibition, % at 8.92 µM. 1,800 compounds, 55% hits. AID 720658;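 active = mean inhibition across replicates above the hit cutoff set in the primary screen, cut at about 30% in these data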
Hits are given with their value; - = inactive; . = not tested or not shown; ! = not active in a repeat.

SMILES	TCR CD3 inh	PAD4 FP inh	ABHD4 inh	TDP2 absorb	SIAE primary	HTRA1 inh	ABHD4 confirm
C=CCNC(=O)CN(C(=O)Cc1ccc(Cl)nc1)c1cccc(Br)c1	.	.	-	-	-	.	.
O=[N+]([O-])c1ccc(/C=N/Nc2nc(N3CCCCC3)nc(N3CCCCC3)n2)o1	-	-	54	-	-	-	55
O=C(NNC(=O)c1nc2ccccc2[nH]1)OCc1ccccc1	-	-	36.2	-	-	-	-
CCOC(=O)NC(=O)/C(C#N)=C\Nc1ccc(Cl)cc1Cl	-	-	-	-	-	-	.
COc1cccc(-c2nc(NCC3CCCO3)c3ccccc3n2)c1O (centres undefined)	-	-	32.6	-	-	-	34.3
O=C(O)CCCN1C(=O)/C(=C\c2ccco2)SC1=S	-	.	31	-	-	-	-
O=C(N/N=C/C1CC=CCC1)c1ccccc1O (centres undefined)	-	-	-	-	-	-	.
N=C1c2c(cc(=O)n3c2[nH]c2ccccc23)CN1CCN1CCOCC1	-	-	31	-	-	-	-
CCc1[nH]nc(C(=O)N2CCCC(C(=O)c3cccc(C(F)(F)F)c3)C2)c1C (centres undefined)	-	-	-	-	-	-	.
Cc1ccc(C2C3=C(CC(C)(C)CC3=O)OC3=C2C(=O)CC(C)(C)C3)cc1	-	-	-	-	-	-	.
C=CCN=c1scc(C)n1/N=C/c1ccc(O)c(O)c1	-	-	40	-	-	-	-
O=C1/C(=C/c2cccs2)SC(=S)N1NS(=O)(=O)c1ccccc1	-	-	-	-	-	-	.
Nn1c(SCC(=O)NCC2CCCO2)nnc1-c1cc(Cl)ccc1Cl (centres undefined)	-	.	-	-	-	-	.
C/C(=N\Nc1cccc(C(=O)O)c1)c1cc2ccccc2o1	-	-	32	-	-	-	30
O=C(/C=C/c1ccc([N+](=O)[O-])cc1)c1ccccc(=O)c1O	-	.	43	-	-	-	-
Cc1ccc(S(=O)(=O)NCCC(=O)NCCOc2ccccc2)cc1	-	.	-	-	-	-	.
Cc1ccc(S(=O)(=O)N2[C@@H](c3ccccc3F)C(C(=O)O)=CC[C@H]2c2ccc(C(C)C)cc2)cc1	-	-	32.8	-	-	-	-
CCOc1cc(/C=C2\CCCc3c2nc2ccccc2c3C(=O)O)ccc1OC	-	-	32	-	-	-	-
CCN(C(=O)c1ccc(S(C)(=O)=O)cc1)C12CC3CC(CC(C3)C1)C2	-	-	93	-	-	-	-
CCC(C)C(=O)Nc1nc(C)c(-c2csc(Nc3cc(Cl)ccc3OC)n2)s1 (centres undefined)	-	-	-	-	-	-	.
COc1ccc(Nc2ccc(C(N)=O)cc2[N+](=O)[O-])cc1	-	-	-	-	-	-	.
O=C(CCCN1C(=O)/C(=C/c2ccco2)SC1=S)Nc1ccccc1C(=O)O	-	-	32	-	-	-	-
Cc1ccc(C)c(N2CCN(C3C(=O)Nc4ccccc4-n4nnnc43)CC2)c1 (centres undefined)	-	.	-	-	-	.	.
CC(C)N=C(N)N=C(N)Nc1ccc(Cl)cc1	-	-	-	-	-	-	.
CC(C)(C)c1ccc(S(=O)(=O)/N=C2\C=C(NS(=O)(=O)c3ccccc3)C(=O)c3ccccc32)cc1	-	-	36	-	-	-	60
SMILES	TCR CD3 inh	PAD4 FP inh	ABHD4 inh	TDP2 absorb	SIAE primary	HTRA1 inh	ABHD4 confirm
CCN(CC)C(=O)c1ccccc1NC(=O)c1cccc(S(=O)(=O)N(CC)CC)c1	-	-	-	-	-	-	.
NC(=S)NN=Cc1cc(-c2cccc(N)c2)ccn1	-	.	43.8	-	-	-	57.5
Cc1ccc(/C=C2\SC(=S)N(CC3CCCO3)C2=O)o1 (centres undefined)	-	-	30	-	-	-	-
O=S(=O)(O)c1cccc2cccc(Nc3ccccc3)c12	-	-	61	-	-	-	-
CCOc1cccc2sc(NN)nc12	-	.	71.2	-	-	-	71.5
CCC(C(=O)OCc1csc(CC(=O)Nc2ccccc2C)n1)c1ccccc1 (centres undefined)	-	-	29.5	-	-	-	-
C#CCn1c(=NC(=O)c2ccc(S(=O)(=O)N3CCc4ccccc4C3)cc2)sc2cc(S(N)(=O)=O)ccc21	.	-	.	.	.	-	.
C[C@H]1CN([C@@H](C)CO)C(=O)CCCn2cc(nn2)CO[C@@H]1CN(C)C(=O)Nc1ccc(F)cc1	-	.	-	-	-	-	.
CCCCNc1c(-c2ccc(OC)c(SC3CCCCC3)c2)nc2cc(C)ccn12	-	-	30	-	-	-	37
CCN1C(=O)[C@H]2[C@@H](c3ccc(SC4CCCCC4)cc3)N[C@@](CC(C)C)(C(=O)OC)[C@H]2C1=O	-	-	-	-	-	-	.
COc1cccc(CNc2cccc3cccnc23)c1O	-	-	34.1	-	-	-	-
COc1ccc(Nc2ccc(C(=O)O)cc2[N+](=O)[O-])cc1	-	-	49	-	-	-	43
CC(=O)N1N=C(c2cccc(O)c2)CC1c1cccs1 (centres undefined)	-	.	36	-	-	-	-
O=C1/C(=C2\C(=O)N(Cc3ccc(F)cc3)c3ccccc32)SC(=S)N1CCS(=O)(=O)O	-	-	76	-	-	-	100
CC1=C(C(=O)NCc2ccco2)C2(CCC(C)CC2)OC1=O (centres undefined)	-	-	30.8	-	-	-	-
N/C(=N\OC(=O)c1ccc2c(c1)OCO2)c1cccc(Br)c1	-	-	-	-	-	-	.
CCCCNc1c(-c2ccc(-c3cccc(Cl)c3)cc2)nc2ccccn12	-	-	39.8	-	-	-	31.7
CCCCNc1c(-c2ccc(SC3CCCCC3)cc2)nc2cnccn12	-	-	34!	-	-	-	-
COc1cccc(N2C(=NC(=O)C3CCCCC3)SC3CS(=O)(=O)CC32)c1 (centres undefined)	-	-	-	-	-	-	.
CC1(C)CC(=O)C2=C(C1)N=c1s/c(=C/c3ccc(F)c(F)c3)c(=O)n1C2c1ccc(F)cc1 (centres undefined)	-	-	-	-	-	-	.
Cc1ccc(CN2CCN(Cc3ccc4cccc(F)c4n3)CC2CCO)cc1 (centres undefined)	-	-	-	-	-	-	.
NCCOc1ccc(C23CC4CC(CC(C4)C2)C3)cc1	-	-	31.7	-	-	-	37.4
Nc1nnc(CC(=O)N/N=C/c2cccc([N+](=O)[O-])c2)s1	-	-	-	-	-	-	.
O=C(C1CCCCC1)N1CCN(c2ccccc2F)CC1	-	-	45	-	-	-	-

Compound activity from PubChem BioAssay.
